Results taken from ChEMBL document CHEMBL5303300, “EUbOPEN Chemogenomics Library - Multiplex” (2023).
“And” between values parts separate entries of the source, which are not always exact repeats. Identical values can stand only once.

What was measured:
Type in all cases: toxicity, cell-based
[1] = tested on: U2OS; test: Multiplex assay against U2OS; settings: human, number of replicates 2
Summary of the method: (§1)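 On a CQ1 microscope at 37°C and 5% CO2, live cells were imaged after compound addition. They had been stained at seeding with Hoechst33342, BioTracker Green Microtubule Cytoskeleton Dye, MitoTracker Red and Annexin V Alexa Fluor 680. CellPathfinder machine-learning gating assigned cells to Hoechst high-intensity objects or normal cells, normal cells to healthy, pyknosed or fragmented nuclei, and pyknosed cells to mitotic or apoptotic. Tubulin, mitochondrial-mass and membrane-permeability phenotypes are per cents of healthy-nucleus cells.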

[2] = tested on: HEK-293T; test: Multiplex assay against HEK293T; settings: human, number of replicates 2; summary of the method: as §1
[3] = tested on: Fibroblast; test: Multiplex assay against human fibroblast; settings: number of replicates 2; summary of the method: as §1
[4] = 12 h, 1 µM, compound concentration 1 uM
[5] = 12 h, 10 µM, compound concentration 10 uM
[6] = 24 h, 1 µM, compound concentration 1 uM
[7] = 24 h, 10 µM, compound concentration 10 uM
[8] = 48 h, 1 µM, compound concentration 1 uM
[9] = 48 h, 10 µM, compound concentration 10 uM

## O=C1CCCN1CCNc1nc(Nc2ccc(Cl)c(Cl)c2)ncc1C(F)(F)F
[1]; [4]
  Population Apoptotic (%): 50% and 68%
  Population Fragmented Nuclei (%): 5% and 3%
  Population Healthy Nuclei (%): 70% and 91%
  Population Hoechst High Intensity Objects (%): 0%
  Population Membrane Permeable-Phenotype (%): 0% and 3%
  Population Mitochondria Different-Phenotype (%): 0% and 1%
  Population Mitotic Cells (%): 50% and 31%
  Population Normal (%): 100%
  Population Tubulin-Different-Phenotype (%): 91% and 81%
[1]; [5]
  Population Apoptotic (%): 100% and 57%
  Population Healthy Nuclei (%): 73% and 80%
  Population Hoechst High Intensity Objects (%): 0%
  Population Membrane Permeable-Phenotype (%): 7% and 5%
  Population Mitochondria Different-Phenotype (%): 7% and 0%
  Population Normal (%): 100% and 99%
  Population Pyknosed Nuclei (%): 5% and 13%
  Population Tubulin-Different-Phenotype (%): 64% and 50%
[1]; [6]
  Population Apoptotic (%): 100% and 73%
  Population Fragmented Nuclei (%): 0% and 3%
  Population Healthy Nuclei (%): 90%
  Population Hoechst High Intensity Objects (%): 0%
  Population Membrane Permeable-Phenotype (%): 0% and 2%
  Population Mitochondria Different-Phenotype (%): 0%
  Population Normal (%): 100%
  Population Pyknosed Nuclei (%): 9% and 5%
  Population Tubulin-Different-Phenotype (%): 96% and 79%
[1]; [7]
  Population Apoptotic (%): 70% and 80%
  Population Healthy Nuclei (%): 86% and 70%
  Population Hoechst High Intensity Objects (%): 0%
  Population Membrane Permeable-Phenotype (%): 3%
  Population Mitochondria Different-Phenotype (%): 1% and 0%
  Population Mitotic Cells (%): 29% and 20%
  Population Normal (%): 100%
  Population Pyknosed Nuclei (%): 10% and 12%
  Population Tubulin-Different-Phenotype (%): 57% and 35%
[1]; [8]
  Population Apoptotic (%): 71% and 84%
  Population Fragmented Nuclei (%): 8% and 3%
  Population Healthy Nuclei (%): 79% and 92%
  Population Hoechst High Intensity Objects (%): 0%
  Population Membrane Permeable-Phenotype (%): 0% and 1%
  Population Mitochondria Different-Phenotype (%): 2% and 0%
  Population Mitotic Cells (%): 28% and 15%
  Population Normal (%): 100%
  Population Pyknosed Nuclei (%): 12% and 4%
  Population Tubulin-Different-Phenotype (%): 95% and 87%
[1]; [9]
  Population Apoptotic (%): 86% and 75%
  Population Fragmented Nuclei (%): 5% and 6%
  Population Healthy Nuclei (%): 79% and 76%
  Population Hoechst High Intensity Objects (%): 0%
  Population Membrane Permeable-Phenotype (%): 4% and 2%
  Population Mitochondria Different-Phenotype (%): 0% and 2%
  Population Mitotic Cells (%): 13% and 25%
  Population Normal (%): 99% and 100%
  Population Pyknosed Nuclei (%): 14% and 17%
  Population Tubulin-Different-Phenotype (%): 67% and 47%
[2]; [4]
  Population Apoptotic (%): 57% and 53%
  Population Fragmented Nuclei (%): 5% and 3%
  Population Healthy Nuclei (%): 80% and 83%
  Population Hoechst High Intensity Objects (%): 9%
  Population Membrane Permeable-Phenotype (%): 3% and 1%
  Population Mitochondria Different-Phenotype (%): 26% and 20%
  Population Mitotic Cells (%): 42% and 46%
  Population Normal (%): 90%
  Population Pyknosed Nuclei (%): 13%
  Population Tubulin-Different-Phenotype (%): 60% and 61%
  Total Cell Count: 624 and 889
[2]; [5]
  Population Apoptotic (%): 57% and 62%
  Population Fragmented Nuclei (%): 3% and 5%
  Population Healthy Nuclei (%): 76%
  Population Hoechst High Intensity Objects (%): 11% and 7%
  Population Membrane Permeable-Phenotype (%): 5% and 4%
  Population Mitochondria Different-Phenotype (%): 30% and 21%
  Population Mitotic Cells (%): 42% and 37%
  Population Normal (%): 88% and 92%
  Population Pyknosed Nuclei (%): 19% and 18%
  Population Tubulin-Different-Phenotype (%): 67% and 66%
  Total Cell Count: 488 and 473
[2]; [6]
  Population Apoptotic (%): 57% and 53%
  Population Fragmented Nuclei (%): 9% and 7%
  Population Healthy Nuclei (%): 80% and 81%
  Population Hoechst High Intensity Objects (%): 8% and 9%
  Population Membrane Permeable-Phenotype (%): 2% and 1%
  Population Mitochondria Different-Phenotype (%): 5% and 4%
  Population Mitotic Cells (%): 42% and 46%
  Population Normal (%): 91% and 90%
  Population Pyknosed Nuclei (%): 10%
  Population Tubulin-Different-Phenotype (%): 32% and 31%
  Total Cell Count: 951 and 1356
[2]; [7]
  Population Apoptotic (%): 56% and 71%
  Population Fragmented Nuclei (%): 7% and 5%
  Population Healthy Nuclei (%): 78% and 79%
  Population Hoechst High Intensity Objects (%): 8% and 7%
  Population Membrane Permeable-Phenotype (%): 5% and 3%
  Population Mitochondria Different-Phenotype (%): 13% and 8%
  Population Mitotic Cells (%): 43% and 28%
  Population Normal (%): 91% and 92%
  Population Pyknosed Nuclei (%): 13% and 15%
  Population Tubulin-Different-Phenotype (%): 39% and 36%
  Total Cell Count: 751 and 650
[2]; [8]
  Population Apoptotic (%): 17% and 24%
  Population Fragmented Nuclei (%): 14% and 12%
  Population Healthy Nuclei (%): 82% and 83%
  Population Hoechst High Intensity Objects (%): 10% and 12%
  Population Membrane Permeable-Phenotype (%): 6% and 2%
  Population Mitochondria Different-Phenotype (%): 0%
  Population Mitotic Cells (%): 82% and 75%
  Population Normal (%): 89% and 87%
  Population Pyknosed Nuclei (%): 3%
  Population Tubulin-Different-Phenotype (%): 14% and 17%
  Total Cell Count: 2336 and 2853
[2]; [9]
  Population Apoptotic (%): 23% and 27%
  Population Fragmented Nuclei (%): 11% and 9%
  Population Healthy Nuclei (%): 83% and 86%
  Population Hoechst High Intensity Objects (%): 8% and 5%
  Population Membrane Permeable-Phenotype (%): 5% and 4%
  Population Mitochondria Different-Phenotype (%): 2% and 3%
  Population Mitotic Cells (%): 76% and 72%
  Population Normal (%): 91% and 94%
  Population Pyknosed Nuclei (%): 5% and 4%
  Population Tubulin-Different-Phenotype (%): 16% and 28%
  Total Cell Count: 1562 and 1106
[3]; [4]
  Population Apoptotic (%): 38% and 28%
  Population Fragmented Nuclei (%): 10% and 8%
  Population Healthy Nuclei (%): 76% and 68%
  Population Hoechst High Intensity Objects (%): 0%
  Population Membrane Permeable-Phenotype (%): 2% and 1%
  Population Mitochondria Different-Phenotype (%): 1%
  Population Mitotic Cells (%): 61% and 71%
  Population Normal (%): 100%
  Population Pyknosed Nuclei (%): 13% and 22%
  Population Tubulin-Different-Phenotype (%): 12% and 9%
  Total Cell Count: 233 and 219
[3]; [5]
  Population Apoptotic (%): 52% and 36%
  Population Fragmented Nuclei (%): 6% and 15%
  Population Healthy Nuclei (%): 40% and 52%
  Population Hoechst High Intensity Objects (%): 0%
  Population Membrane Permeable-Phenotype (%): 19% and 26%
  Population Mitochondria Different-Phenotype (%): 1% and 4%
  Population Mitotic Cells (%): 47% and 63%
  Population Normal (%): 100%
  Population Pyknosed Nuclei (%): 52% and 32%
  Population Tubulin-Different-Phenotype (%): 35% and 50%
  Total Cell Count: 138 and 193
[3]; [6]
  Population Apoptotic (%): 54% and 41%
  Population Fragmented Nuclei (%): 8% and 6%
  Population Healthy Nuclei (%): 76% and 70%
  Population Hoechst High Intensity Objects (%): 0%
  Population Membrane Permeable-Phenotype (%): 5%
  Population Mitochondria Different-Phenotype (%): 1% and 0%
  Population Mitotic Cells (%): 45% and 58%
  Population Normal (%): 100%
  Population Pyknosed Nuclei (%): 14% and 22%
  Population Tubulin-Different-Phenotype (%): 14% and 9%
  Total Cell Count: 234 and 227
[3]; [7]
  Population Apoptotic (%): 70% and 60%
  Population Fragmented Nuclei (%): 6% and 15%
  Population Healthy Nuclei (%): 44% and 50%
  Population Hoechst High Intensity Objects (%): 0%
  Population Membrane Permeable-Phenotype (%): 16% and 14%
  Population Mitochondria Different-Phenotype (%): 3% and 5%
  Population Mitotic Cells (%): 29% and 39%
  Population Normal (%): 99% and 100%
  Population Pyknosed Nuclei (%): 48% and 34%
  Population Tubulin-Different-Phenotype (%): 53% and 50%
  Total Cell Count: 135 and 198
[3]; [8]
  Population Apoptotic (%): 82% and 66%
  Population Fragmented Nuclei (%): 13% and 11%
  Population Healthy Nuclei (%): 73% and 72%
  Population Hoechst High Intensity Objects (%): 0%
  Population Membrane Permeable-Phenotype (%): 2% and 1%
  Population Mitochondria Different-Phenotype (%): 0%
  Population Mitotic Cells (%): 17% and 33%
  Population Normal (%): 100% and 99%
  Population Pyknosed Nuclei (%): 12% and 15%
  Population Tubulin-Different-Phenotype (%): 11% and 6%
  Total Cell Count: 230 and 215
[3]; [9]
  Population Apoptotic (%): 89% and 74%
  Population Fragmented Nuclei (%): 9% and 17%
  Population Healthy Nuclei (%): 52% and 53%
  Population Hoechst High Intensity Objects (%): 0%
  Population Membrane Permeable-Phenotype (%): 21% and 12%
  Population Mitochondria Different-Phenotype (%): 0% and 2%
  Population Mitotic Cells (%): 10% and 25%
  Population Normal (%): 99% and 100%
  Population Pyknosed Nuclei (%): 37% and 28%
  Population Tubulin-Different-Phenotype (%): 40% and 31%
  Total Cell Count: 124 and 180
